Measured values reported in ChEMBL document CHEMBL2434837, “Anticancer evaluation of some newly synthesized N-nicotinonitrile derivative” (Eur J Med Chem, 2013).
≈ marks a conversion by molar mass, not a printed value. Calls of active or inactive are those of the source. No cut-off for these calls is given here.

Tests used:
[1] = tested on: HepG2; test: Cytotoxicity against human HepG2 cells after 48 hrs by SRB assay; format: functional, cell-based
Summary of the method: (§1)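 Cells from ATCC, kept in DMEM with 10% heat-inactivated fetal calf serum, penicillin and streptomycin at 37 °C, 5% CO2. Seeded at 10^4 cells/well and left 24 h to attach. Compounds in DMSO (1 mg/ml stock) added at several concentrations, triplicate wells per dose, 48 h exposure. Then fixed, stained 30 min with 0.4% SRB in 1% acetic acid, and dye recovered in Tris-EDTA for absorbance. IC50 derived from surviving fraction versus concentration.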

[2] = tested on: A549; test: Cytotoxicity against human A549 cells after 48 hrs by SRB assay; format: functional, cell-based; summary of the method: as §1
[3] = tested on: MCF7; test: Inhibition of uPA protein expression in human MCF7 cells at 0.1 time compound IC50 after 48 hrs by ELISA; format: functional
Summary of the method: (§2)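 Cells exposed 48 h to compound. Culture medium collected and spun at 2000 xg for 10 min to remove debris. Sandwich ELISA for human uPA: sample 2 h, biotinylated anti-uPA 1 h at 25 °C, streptavidin-peroxidase 30 min, chromogen, then stop solution, absorbance read at 450 nm. uPA level expressed as percent change relative to DMSO-treated control cells.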

[4] = tested on: HepG2; test: Inhibition of uPA protein expression in human HepG2 cells at 0.1 time compound IC50 after 48 hrs by ELISA; format: functional; summary of the method: as §2
[5] = tested on: A549; test: Inhibition of uPA protein expression in human A549 cells at 0.1 time compound IC50 after 48 hrs by ELISA; format: functional; summary of the method: as §2
[6] = tested on: MCF7; test: Cytotoxicity against human MCF7 cells after 48 hrs by SRB assay; format: functional, cell-based; summary of the method: as §1
[7] = Homo sapiens, HepG2, 48 h, read-out: IC50
[8] = Homo sapiens, MCF7, 48 h, read-out: IC50

Structure (SMILES) | IC50 [1, 7] | IC50 ([2]; a549) | inhibition (INH) [3] | inhibition (INH) [4] | inhibition [5] | IC50 [6, 8] | IC50 ([1]; hepg2) | inhibition [3] | inhibition [4] | IC50 ([6]; mcf7) | IC50 ([2]; Homo sapiens, A549, 48 h, read-out: IC50) | inhibition (INH) [5]
CCn1c(-c2ccc(Cl)cc2)cc(-c2ccc(Cl)cc2)c(C#N)c1=O | 22.3 µg/mL (≈ 60.4 µM) | Not Active | 3% | 2% | inactive | 19.7 µg/mL (≈ 53.4 µM) | – | – | – | – | – | –
N#Cc1c(-c2ccc(Cl)cc2)cc(-c2ccc(Cl)cc2)n(CC2CO2)c1=O (stereo not drawn) | 6.2 µg/mL (≈ 15.6 µM) | Not Active | 77% | 63% | inactive | 5 µg/mL (≈ 12.6 µM) | – | – | – | – | – | –
C#CCn1c(-c2ccc(Cl)cc2)cc(-c2ccc(Cl)cc2)c(C#N)c1=O | 18.3 µg/mL (≈ 48.3 µM) | Not Active | 7% | 5% | inactive | 16.7 µg/mL (≈ 44 µM) | – | – | – | – | – | –
C=CCn1c(-c2ccc(Cl)cc2)cc(-c2ccc(Cl)cc2)c(C#N)c1=O | 20 µg/mL (≈ 52.5 µM) | Not Active | 3% | 5% | inactive | 19 µg/mL (≈ 49.8 µM) | – | – | – | – | – | –
N#Cc1c(-c2ccc(Cl)cc2)cc(-c2ccc(Cl)cc2)n([C@@H]2O[C@H](CO)[C@@H](O)[C@H]2O)c1=O | 6.9 µg/mL (≈ 14.6 µM) | Not Active | 60% | 56% | inactive | 5.7 µg/mL (≈ 12 µM) | – | – | – | – | – | –
N#Cc1c(-c2ccc(Cl)cc2)cc(-c2ccc(Cl)cc2)n(CC(O)CCl)c1=O (stereo not drawn) | 4.8 µg/mL (≈ 11.1 µM) | Not Active | 82% | 67% | inactive | 4.6 µg/mL (≈ 10.6 µM) | – | – | – | – | – | –
N#Cc1c(-c2ccc(Cl)cc2)cc(-c2ccc(Cl)cc2)n(C(=O)c2ccccc2)c1=O | 3.75 µg/mL (≈ 8.42 µM) | Not Active | 90% | 87% | inactive | 2.6 µg/mL (≈ 5.84 µM) | – | – | – | – | – | –
N#Cc1c(-c2ccc(Cl)cc2)cc(-c2ccc(Cl)cc2)n([C@@H]2O[C@H](CO)[C@@H](O)[C@H](O)[C@H]2O)c1=O | 16.1 µg/mL (≈ 32 µM) | Not Active | 9% | 6% | inactive | 14.2 µg/mL (≈ 28.2 µM) | – | – | – | – | – | –
N#Cc1c(-c2ccc(Cl)cc2)cc(-c2ccc(Cl)cc2)[nH]c1=O | – | Not Active | – | – | inactive | – | Not Active | inactive | inactive | Not Active | – | –
N#CCn1c(-c2ccc(Cl)cc2)cc(-c2ccc(Cl)cc2)c(C#N)c1=O | – | Not Active | – | – | inactive | – | Not Active | inactive | inactive | Not Active | – | –
COc1cccc2c1C(=O)c1c(O)c3c(c(O)c1C2=O)C[C@@](O)(C(=O)CO)C[C@@H]3O[C@H]1C[C@H](N)[C@H](O)[C@H](C)O1 [DOXORUBICIN] | 3.9 µg/mL (≈ 7.18 µM) | – | 91% | 88% | – | – | – | – | – | – | 4.11 µg/mL (≈ 7.56 µM) | 82%
N#Cc1c(-c2ccc(Cl)cc2)cc(-c2ccc(Cl)cc2)n(Cc2ccccc2)c1=O | 4.2 µg/mL (≈ 9.74 µM) | Not Active | 86% | 83% | inactive | 3.65 µg/mL (≈ 8.46 µM) | – | – | – | – | – | –
N#Cc1c(-c2ccc(Cl)cc2)cc(-c2ccc(Cl)cc2)n([C@@H]2O[C@H](COC(=O)c3ccccc3)[C@@H](OC(=O)c3ccccc3)[C@H]2OC(=O)c2ccccc2)c1=O | 8 µg/mL (≈ 10.2 µM) | Not Active | 66% | 60% | inactive | 5.9 µg/mL (≈ 7.51 µM) | – | – | – | – | – | –
CC(=O)OC[C@H]1O[C@@H](n2c(-c3ccc(Cl)cc3)cc(-c3ccc(Cl)cc3)c(C#N)c2=O)[C@H](OC(C)=O)[C@@H](OC(C)=O)[C@@H]1OC(C)=O | 7.25 µg/mL (≈ 10.8 µM) | Not Active | 54% | 48% | inactive | 6.3 µg/mL (≈ 9.38 µM) | – | – | – | – | – | –
